The subject of series [1] is Leishmania donovani. Description: Competitive inhibition of Leishmania donovani recombinant nucleoside hydrolase expressed in Escherichia coli DH5alpha coexpressing MBP using inosine as substrate by Lineweaver-Burk plot analysis.
Series [2] deals with Xanthine dehydrogenase/oxidase (Homo sapiens, UniProt P47989). Briefly: Inhibition of xanthine oxidase using hypoxanthine as substrate by UV-Vis spectrophotometry. The method, boiled down:
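Control with xanthine oxidase and hypoxanthine: uric acid formation followed spectrophotometrically, with and without test compound.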

Series [3] deals with Leishmania donovani. Briefly: Ratio of inosine Km to compound Ki for Leishmania donovani recombinant nucleoside hydrolase.
Series [4] is described as follows: Inhibition of Leishmania donovani recombinant nucleoside hydrolase expressed in Escherichia coli DH5alpha coexpressing MBP using inosine as substrate by xanthine oxidase-coupled assay. The method, boiled down: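 MBP-fused enzyme (13 nM) with 0.3 mM inosine and xanthine oxidase (60 milliunits/mL) in 20 mM phosphate pH 8.0. Uric acid formation read at 293 nm, with at least six inhibitor concentrations. IC50 from nonlinear dose-response fit of % inhibition. Ki from five or six inhibitor concentrations at a substrate level near KM, converted with the Cheng–Prusoff equation.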

In series [5] the test system is Leishmania donovani. Briefly: Activity of Leishmania donovani recombinant nucleoside hydrolase expressed in Escherichia coli DH5alpha coexpressing MBP. The procedure, abridged: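 LdNH fused to MBP, expressed from pMAL-c2-NH36 in E. coli DH5α (IPTG 0.3 mM, 2 h) and amylose-purified. Inosine hydrolysis coupled to excess xanthine oxidase (60 milliunits/mL) converting hypoxanthine to uric acid, read at 293 nm. 13 nM enzyme, inosine 0.3–3.0 KM, 20 mM phosphate pH 8.0, room temperature, triplicate. KM and Vmax from nonlinear Michaelis–Menten fit of initial velocities.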

The structures appear in SMILES notation. Active and inactive are the calls of the source. The calls are words filed in the database; no cut-off is given here.

Xanthine dehydrogenase/oxidase, sequence (P47989 whole entry): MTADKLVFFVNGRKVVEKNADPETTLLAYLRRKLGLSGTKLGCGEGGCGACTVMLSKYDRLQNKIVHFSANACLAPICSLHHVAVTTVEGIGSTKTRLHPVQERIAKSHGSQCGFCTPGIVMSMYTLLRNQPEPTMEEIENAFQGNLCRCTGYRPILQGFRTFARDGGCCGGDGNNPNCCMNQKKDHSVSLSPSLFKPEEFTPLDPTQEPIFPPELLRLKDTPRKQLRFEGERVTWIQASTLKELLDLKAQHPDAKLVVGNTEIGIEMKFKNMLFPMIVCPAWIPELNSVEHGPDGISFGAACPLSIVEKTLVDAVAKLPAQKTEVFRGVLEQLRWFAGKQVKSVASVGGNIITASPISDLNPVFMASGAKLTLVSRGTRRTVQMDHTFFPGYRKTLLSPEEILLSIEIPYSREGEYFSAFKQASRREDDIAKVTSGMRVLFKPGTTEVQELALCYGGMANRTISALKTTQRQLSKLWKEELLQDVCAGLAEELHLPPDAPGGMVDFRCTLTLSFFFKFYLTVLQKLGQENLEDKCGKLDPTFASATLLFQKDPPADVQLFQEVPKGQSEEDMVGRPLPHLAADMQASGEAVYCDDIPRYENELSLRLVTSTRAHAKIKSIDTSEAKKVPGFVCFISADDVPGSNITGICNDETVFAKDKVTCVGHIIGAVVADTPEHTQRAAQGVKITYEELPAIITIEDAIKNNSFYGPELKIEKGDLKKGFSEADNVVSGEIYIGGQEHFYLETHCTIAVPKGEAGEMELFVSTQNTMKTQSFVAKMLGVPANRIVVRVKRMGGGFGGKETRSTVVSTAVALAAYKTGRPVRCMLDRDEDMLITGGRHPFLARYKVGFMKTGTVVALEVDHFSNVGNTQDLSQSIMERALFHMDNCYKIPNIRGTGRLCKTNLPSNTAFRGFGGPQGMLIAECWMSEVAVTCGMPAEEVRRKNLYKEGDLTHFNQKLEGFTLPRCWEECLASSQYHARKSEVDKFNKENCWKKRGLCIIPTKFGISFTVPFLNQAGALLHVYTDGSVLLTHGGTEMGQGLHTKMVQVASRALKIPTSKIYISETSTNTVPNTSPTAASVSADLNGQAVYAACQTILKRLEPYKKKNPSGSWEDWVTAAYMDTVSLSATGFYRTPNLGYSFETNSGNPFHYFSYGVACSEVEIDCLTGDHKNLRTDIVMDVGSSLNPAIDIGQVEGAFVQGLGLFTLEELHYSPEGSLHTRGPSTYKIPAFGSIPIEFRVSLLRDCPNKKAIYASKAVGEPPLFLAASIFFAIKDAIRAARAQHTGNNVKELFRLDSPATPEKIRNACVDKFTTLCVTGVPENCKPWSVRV

In the case of `O=C(O)c1cn([C@@H]2O[C@H](CO)[C@@H](O)[C@H]2O)c2ccc(F)cc2c1=O`, the inhibition entry in series [1] was “Active”. In addition, the “inhibition (INH)” value in series [2] was “Not Active”. The Ratio in series [3] was 26. Further, in series [4], the IC50 came to 28.9 µM and the Ki turned out to be 17 µM.

With `O=c1[nH]cnc2c1ncn2[C@@H]1O[C@H](CO)[C@@H](O)[C@H]1O`, the Km in series [5] stood at 434 µM.

With `O=C(O)c1cn([C@@H]2O[C@H](CO)[C@@H](O)[C@H]2O)c2ccc(Cl)cc2c1=O`, the inhibition result in series [1] is “Active”. Moreover, the “inhibition (INH)” value in series [2] is “Not Active”. Further, the Ratio in series [3] is 270. Besides, in series [4], the IC50 was found to be 2.66 µM and the Ki was determined as 1.6 µM.

(Values after ChEMBL document CHEMBL2086294, “Kinetics and docking studies of two potential new inhibitors of the nucleoside hydrolase from Leishmania donovani” (Eur J Med Chem, 2012).)
